Experimental data published in publication PMC10582670 (Clinical and Translational Science, 2023).
Values joined by “and” are separate entries in the source; they are usually repeats but may differ in a detail not shown here. Equal entries are not always repeated.

Test system: healthy volunteers
Test: Safety and tolerability
Format: in vivo, human
In short: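 Healthy volunteers aged 18–55 y, BMI 18–30 kg/m², randomised double-blind 8:2 to once-daily oral drug or placebo for up to 14 days, with follow-up visits on days 21 and 42. Treatment-emergent AEs coded with MedDRA 23.1 and graded with the WHO toxicity scale, alongside ECGs, laboratory tests and vital signs. The safety population was all subjects receiving at least one dose.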

[1] = SAD (fasted) All GDC-8264, n = 28

Structure (SMILES): O=C(c1nc2n(n1)[C@H](c1ccccc1)C[C@@H]2F)C1CC1 [GDC‐8264]
- No. of TEAEs (SAD (fasted) 75 mg, n = 5): 8
- No. of deaths (SAD (fasted) 75 mg, n = 5): 0 no. of subjects (%)
- No. of subjects with at least one Related TEAE (SAD (fasted) 75 mg, n = 5): 1 (20.0) no. of subjects (%)
- No. of subjects with at least one Serious TEAE (SAD (fasted) 75 mg, n = 5): 0 no. of subjects (%)
- No. of subjects with at least one TEAE (SAD (fasted) 75 mg, n = 5): 3 (60.0) no. of subjects (%)
- No. of subjects withdrawn from study due to a TEAE (SAD (fasted) 75 mg, n = 5): 0 no. of subjects (%)
- TEAE Abdominal pain (SAD (fasted) 75 mg, n = 5): 0 no. of subjects (%)
- TEAE Back pain (SAD (fasted) 75 mg, n = 5): 1 (20.0) no. of subjects (%)
- TEAE Catheter site pain (SAD (fasted) 75 mg, n = 5): 0 no. of subjects (%)
- TEAE Dermatitis contact (SAD (fasted) 75 mg, n = 5): 2 (40.0) no. of subjects (%)
- TEAE Diarrhea (SAD (fasted) 75 mg, n = 5): 0 no. of subjects (%)
- TEAE Dizziness (SAD (fasted) 75 mg, n = 5): 0 no. of subjects (%)
- TEAE Dyspepsia (SAD (fasted) 75 mg, n = 5): 0 no. of subjects (%)
- TEAE Gastrointestinal sounds abnormal (SAD (fasted) 75 mg, n = 5): 1 (20.0) no. of subjects (%)
- TEAE Gingivitis (SAD (fasted) 75 mg, n = 5): 0 no. of subjects (%)
- TEAE Headache (SAD (fasted) 75 mg, n = 5): 0 no. of subjects (%)
- TEAE Medical device site dermatitis (SAD (fasted) 75 mg, n = 5): 0 no. of subjects (%)
- TEAE Myalgia (SAD (fasted) 75 mg, n = 5): 1 (20.0) no. of subjects (%)
- TEAE Nausea (SAD (fasted) 75 mg, n = 5): 2 (40.0) no. of subjects (%)
- TEAE Presyncope (SAD (fasted) 75 mg, n = 5): 0 no. of subjects (%)
- TEAE Somnolence (SAD (fasted) 75 mg, n = 5): 0 no. of subjects (%)
- No. of TEAEs (SAD (fasted) 150 mg, n = 5): 6
- No. of deaths (SAD (fasted) 150 mg, n = 5): 0 no. of subjects (%)
- No. of subjects with at least one Related TEAE (SAD (fasted) 150 mg, n = 5): 3 (60.0) no. of subjects (%)
- No. of subjects with at least one Serious TEAE (SAD (fasted) 150 mg, n = 5): 0 no. of subjects (%)
- No. of subjects with at least one TEAE (SAD (fasted) 150 mg, n = 5): 4 (80.0) no. of subjects (%)
- No. of subjects withdrawn from study due to a TEAE (SAD (fasted) 150 mg, n = 5): 0 no. of subjects (%)
- TEAE Abdominal pain (SAD (fasted) 150 mg, n = 5): 0 no. of subjects (%)
- TEAE Back pain (SAD (fasted) 150 mg, n = 5): 0 no. of subjects (%)
- TEAE Catheter site pain (SAD (fasted) 150 mg, n = 5): 0 no. of subjects (%)
- TEAE Dermatitis contact (SAD (fasted) 150 mg, n = 5): 1 (20.0) no. of subjects (%)
- TEAE Diarrhea (SAD (fasted) 150 mg, n = 5): 0 no. of subjects (%)
- TEAE Dizziness (SAD (fasted) 150 mg, n = 5): 0 no. of subjects (%)
- TEAE Dyspepsia (SAD (fasted) 150 mg, n = 5): 0 no. of subjects (%)
- TEAE Gastrointestinal sounds abnormal (SAD (fasted) 150 mg, n = 5): 1 (20.0) no. of subjects (%)
- TEAE Gingivitis (SAD (fasted) 150 mg, n = 5): 0 no. of subjects (%)
- TEAE Headache (SAD (fasted) 150 mg, n = 5): 1 (20.0) no. of subjects (%)
- TEAE Medical device site dermatitis (SAD (fasted) 150 mg, n = 5): 0 no. of subjects (%)
- TEAE Myalgia (SAD (fasted) 150 mg, n = 5): 0 no. of subjects (%)
- TEAE Nausea (SAD (fasted) 150 mg, n = 5): 1 (20.0) no. of subjects (%)
- TEAE Presyncope (SAD (fasted) 150 mg, n = 5): 0 no. of subjects (%)
- TEAE Somnolence (SAD (fasted) 150 mg, n = 5): 0 no. of subjects (%)
- No. of TEAEs (SAD (fasted) 225 mg, n = 6): 7
- No. of deaths (SAD (fasted) 225 mg, n = 6): 0 no. of subjects (%)
- No. of subjects with at least one Related TEAE (SAD (fasted) 225 mg, n = 6): 0 no. of subjects (%)
- No. of subjects with at least one Serious TEAE (SAD (fasted) 225 mg, n = 6): 0 no. of subjects (%)
- No. of subjects with at least one TEAE (SAD (fasted) 225 mg, n = 6): 3 (50.0) no. of subjects (%)
- No. of subjects withdrawn from study due to a TEAE (SAD (fasted) 225 mg, n = 6): 0 no. of subjects (%)
- TEAE Abdominal pain (SAD (fasted) 225 mg, n = 6): 0 no. of subjects (%)
- TEAE Back pain (SAD (fasted) 225 mg, n = 6): 0 no. of subjects (%)
- TEAE Catheter site pain (SAD (fasted) 225 mg, n = 6): 0 no. of subjects (%)
- TEAE Dermatitis contact (SAD (fasted) 225 mg, n = 6): 0 no. of subjects (%)
- TEAE Diarrhea (SAD (fasted) 225 mg, n = 6): 0 no. of subjects (%)
- TEAE Dizziness (SAD (fasted) 225 mg, n = 6): 0 no. of subjects (%)
- TEAE Dyspepsia (SAD (fasted) 225 mg, n = 6): 0 no. of subjects (%)
- TEAE Gastrointestinal sounds abnormal (SAD (fasted) 225 mg, n = 6): 0 no. of subjects (%)
- TEAE Gingivitis (SAD (fasted) 225 mg, n = 6): 0 no. of subjects (%)
- TEAE Headache (SAD (fasted) 225 mg, n = 6): 0 no. of subjects (%)
- TEAE Medical device site dermatitis (SAD (fasted) 225 mg, n = 6): 2 (33.3) no. of subjects (%)
- TEAE Myalgia (SAD (fasted) 225 mg, n = 6): 1 (16.7) no. of subjects (%)
- TEAE Nausea (SAD (fasted) 225 mg, n = 6): 0 no. of subjects (%)
- TEAE Presyncope (SAD (fasted) 225 mg, n = 6): 1 (16.7) no. of subjects (%)
- TEAE Somnolence (SAD (fasted) 225 mg, n = 6): 0 no. of subjects (%)
- No. of TEAEs [1]: 33
- No. of deaths [1]: 0 no. of subjects (%)
- No. of subjects with at least one Related TEAE [1]: 4 (14.3) no. of subjects (%)
- No. of subjects with at least one Serious TEAE [1]: 0 no. of subjects (%)
- No. of subjects with at least one TEAE [1]: 19 no. of subjects (%) and 19 (67.9) no. of subjects (%)
- No. of subjects withdrawn from study due to a TEAE [1]: 0 no. of subjects (%)
- TEAE Abdominal pain [1]: 2 (7.1) no. of subjects (%)
- TEAE Back pain [1]: 1 (3.6) no. of subjects (%)
- TEAE Catheter site pain [1]: 1 (3.6) no. of subjects (%)
- TEAE Dermatitis contact [1]: 4 (14.3) no. of subjects (%)
- TEAE Diarrhea [1]: 0 no. of subjects (%)
- TEAE Dyspepsia [1]: 1 (3.6) no. of subjects (%)
- TEAE Gastrointestinal sounds abnormal [1]: 2 (7.1) no. of subjects (%)
- TEAE Gingivitis [1]: 0 no. of subjects (%)
- TEAE Headache [1]: 4 (14.3) no. of subjects (%)
- TEAE Medical device site dermatitis [1]: 2 (7.1) no. of subjects (%)
- TEAE Myalgia [1]: 2 (7.1) no. of subjects (%)
- TEAE Nausea [1]: 3 (10.7) no. of subjects (%)
- TEAE Presyncope [1]: 2 (7.1) no. of subjects (%)
- TEAE Somnolence [1]: 0 no. of subjects (%)
- No. of TEAEs (SAD (high fat) 75 mg, n = 5): 4
- No. of deaths (SAD (high fat) 75 mg, n = 5): 0 no. of subjects (%)
- No. of subjects with at least one Related TEAE (SAD (high fat) 75 mg, n = 5): 0 no. of subjects (%)
- No. of subjects with at least one Serious TEAE (SAD (high fat) 75 mg, n = 5): 0 no. of subjects (%)
- No. of subjects with at least one TEAE (SAD (high fat) 75 mg, n = 5): 2 (40.0) no. of subjects (%)
- No. of subjects withdrawn from study due to a TEAE (SAD (high fat) 75 mg, n = 5): 0 no. of subjects (%)
- TEAE Abdominal pain (SAD (high fat) 75 mg, n = 5): 0 no. of subjects (%)
- TEAE Back pain (SAD (high fat) 75 mg, n = 5): 0 no. of subjects (%)
- TEAE Catheter site pain (SAD (high fat) 75 mg, n = 5): 0 no. of subjects (%)
- TEAE Dermatitis contact (SAD (high fat) 75 mg, n = 5): 1 (20.0) no. of subjects (%)
- TEAE Diarrhea (SAD (high fat) 75 mg, n = 5): 0 no. of subjects (%)
- TEAE Dizziness (SAD (high fat) 75 mg, n = 5): 0 no. of subjects (%)
- TEAE Dyspepsia (SAD (high fat) 75 mg, n = 5): 0 no. of subjects (%)
- TEAE Gastrointestinal sounds abnormal (SAD (high fat) 75 mg, n = 5): 0 no. of subjects (%)
- TEAE Gingivitis (SAD (high fat) 75 mg, n = 5): 0 no. of subjects (%)
- TEAE Headache (SAD (high fat) 75 mg, n = 5): 1 (20.0) no. of subjects (%)
- TEAE Medical device site dermatitis (SAD (high fat) 75 mg, n = 5): 0 no. of subjects (%)
- TEAE Myalgia (SAD (high fat) 75 mg, n = 5): 0 no. of subjects (%)
- TEAE Nausea (SAD (high fat) 75 mg, n = 5): 1 (20.0) no. of subjects (%)
- TEAE Presyncope (SAD (high fat) 75 mg, n = 5): 0 no. of subjects (%)
- TEAE Somnolence (SAD (high fat) 75 mg, n = 5): 0 no. of subjects (%)
- changes in clinical laboratory results, vital signs, ECGs, or physical examinations (SAD and MAD stages): no significant changes
- severity of adverse events in GDC-8264-treated subjects (both stages (SAD and MAD)): mild
